Here are results for five compounds from ChEMBL document CHEMBL5053483, “Structure-Activity Relationship Study of Dexrazoxane Analogues Reveals ICRF-193 as the Most Potent Bisdioxopiperazine against Anthracycline Toxicity to Cardiomyocytes Due to Its Strong Topoisomerase IIβ Interactions” (J Med Chem, 2021).

The source made the active and inactive calls. The calls are words filed in the database; no cut-off is given here.

A short description of data set [1]: Cytotoxicity against Wistar rat neonatal ventricular cardiomyocytes at 1.2 uM by LDH assay. The data set is classed as tissue-based. Summed up:
(§1)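 Neonatal rat ventricular cardiomyocytes from collagenase II digests, preplated 2 h, 400 000 cells/well. Kept in serum- and pyruvate-free DMEM/F12. Cells pretreated 3 h with compound (10–100 μM), then co-incubated 3 h with 1.2 μM daunorubicin or without it. After 48 h in drug-free medium, LDH released to the medium was measured at 340 nm as percent of total LDH; four experiments.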

Data set [2] deals with HL-60. As to the kind of experiment: Antiproliferative activity against human HL-60 cells after 72 hrs by XTT assay. The data set is classed as functional, cell-based. The conditions noted are these: HL-60, 72 h. An outline of the steps: (§2)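 HL-60 (ATCC) grown in RPMI-1640 with 10% FBS and antibiotics at 37 °C, 5% CO2. Seeded at 10 000 cells/well, exposed to compound for 72 h. XTT/PMS (1 mg/mL XTT, 50 μM PMS in PBS) added, absorbance read at 450 nm after 4 h. Results as percent of DMSO control; four independent experiments.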

Data set [3] in a line: (§3) Cardioprotective activity against DAU-induced cardiotoxicity in Wistar rat neonatal ventricular cardiomyocytes preincubated for 3 hrs followed by DAU addition for 3 hrs and further incubated for 48 hrs in drug free medium by LDH assay. The class given is functional, tissue-based. Summed up: as §1
The target in data set [4] is DNA topoisomerase 2-alpha (Homo sapiens, UniProt P11388). As to the kind of experiment: Inhibition of human TOP2A assessed as reduction in […] using kDNA as substrate incubated for 30 min. Summed up:
(§4)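 Recombinant human TOP2A or TOP2B incubated with kDNA for 30 min at 37 °C. Buffer: 55 mM Tris-HCl pH 7.5, 135 mM NaCl, 10 mM MgCl2, 5 mM DTT, 0.1 mM EDTA, 3 mM ATP, 100 μg/mL BSA, 1% final DMSO. Compounds tested at 1–1000 μM. Products resolved on 1% agarose, SYBR Safe stained. Signal normalized to the untreated control on the same gel; three measurements.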

For another data set, the target named is DNA topoisomerase 2-beta (Homo sapiens, UniProt Q02880). In words: Inhibition of human TOP2B assessed as reduction in […] using kDNA as substrate incubated for 30 min. Summed up:
as §4

Data set [5] can be described thus: Metal chelating activity assessed as displacement of Fe3+ from DAU-Fe3+ complex measured for 10 mins by spectrophotometric method. An outline of the steps: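 DAU–Fe3+ complex (3:1) placed in 50 mM Tris/150 mM KCl, pH 7.4, room temperature, at 45 μM DAU and 15 μM Fe3+ final. After 3 min of equilibration, compound (100 μM) was added, with EDTA or SIH as reference chelators. Absorbance at 600 nm followed for 10 min, and the endpoint absorbance was compared.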

Data set [6] has as its system HL-60. In words: Antiproliferative activity against human HL-60 cells at 100 uM after 72 hrs by XTT assay. The class given is functional, cell-based. An outline of the steps:
as §2
In general terms: Formazan colour is commonly taken as a measure of viable cells.

The test system of data set [7] is HL-60. As to the kind of experiment: Antiproliferative activity against human HL-60 cells assessed as increase in daunorubicin activity at 100 uM after 72 hrs in presence of 15 nM of daunorubicin by XTT assay.
Data set [8] has as its system Neonatal ventricular cardiomyocytes. The description is as §3. The conditions noted are these: time 6.0 hrs. The class given is functional, tissue-based. Summed up: as §1

Sequence of DNA topoisomerase 2-beta (Q02880 whole entry): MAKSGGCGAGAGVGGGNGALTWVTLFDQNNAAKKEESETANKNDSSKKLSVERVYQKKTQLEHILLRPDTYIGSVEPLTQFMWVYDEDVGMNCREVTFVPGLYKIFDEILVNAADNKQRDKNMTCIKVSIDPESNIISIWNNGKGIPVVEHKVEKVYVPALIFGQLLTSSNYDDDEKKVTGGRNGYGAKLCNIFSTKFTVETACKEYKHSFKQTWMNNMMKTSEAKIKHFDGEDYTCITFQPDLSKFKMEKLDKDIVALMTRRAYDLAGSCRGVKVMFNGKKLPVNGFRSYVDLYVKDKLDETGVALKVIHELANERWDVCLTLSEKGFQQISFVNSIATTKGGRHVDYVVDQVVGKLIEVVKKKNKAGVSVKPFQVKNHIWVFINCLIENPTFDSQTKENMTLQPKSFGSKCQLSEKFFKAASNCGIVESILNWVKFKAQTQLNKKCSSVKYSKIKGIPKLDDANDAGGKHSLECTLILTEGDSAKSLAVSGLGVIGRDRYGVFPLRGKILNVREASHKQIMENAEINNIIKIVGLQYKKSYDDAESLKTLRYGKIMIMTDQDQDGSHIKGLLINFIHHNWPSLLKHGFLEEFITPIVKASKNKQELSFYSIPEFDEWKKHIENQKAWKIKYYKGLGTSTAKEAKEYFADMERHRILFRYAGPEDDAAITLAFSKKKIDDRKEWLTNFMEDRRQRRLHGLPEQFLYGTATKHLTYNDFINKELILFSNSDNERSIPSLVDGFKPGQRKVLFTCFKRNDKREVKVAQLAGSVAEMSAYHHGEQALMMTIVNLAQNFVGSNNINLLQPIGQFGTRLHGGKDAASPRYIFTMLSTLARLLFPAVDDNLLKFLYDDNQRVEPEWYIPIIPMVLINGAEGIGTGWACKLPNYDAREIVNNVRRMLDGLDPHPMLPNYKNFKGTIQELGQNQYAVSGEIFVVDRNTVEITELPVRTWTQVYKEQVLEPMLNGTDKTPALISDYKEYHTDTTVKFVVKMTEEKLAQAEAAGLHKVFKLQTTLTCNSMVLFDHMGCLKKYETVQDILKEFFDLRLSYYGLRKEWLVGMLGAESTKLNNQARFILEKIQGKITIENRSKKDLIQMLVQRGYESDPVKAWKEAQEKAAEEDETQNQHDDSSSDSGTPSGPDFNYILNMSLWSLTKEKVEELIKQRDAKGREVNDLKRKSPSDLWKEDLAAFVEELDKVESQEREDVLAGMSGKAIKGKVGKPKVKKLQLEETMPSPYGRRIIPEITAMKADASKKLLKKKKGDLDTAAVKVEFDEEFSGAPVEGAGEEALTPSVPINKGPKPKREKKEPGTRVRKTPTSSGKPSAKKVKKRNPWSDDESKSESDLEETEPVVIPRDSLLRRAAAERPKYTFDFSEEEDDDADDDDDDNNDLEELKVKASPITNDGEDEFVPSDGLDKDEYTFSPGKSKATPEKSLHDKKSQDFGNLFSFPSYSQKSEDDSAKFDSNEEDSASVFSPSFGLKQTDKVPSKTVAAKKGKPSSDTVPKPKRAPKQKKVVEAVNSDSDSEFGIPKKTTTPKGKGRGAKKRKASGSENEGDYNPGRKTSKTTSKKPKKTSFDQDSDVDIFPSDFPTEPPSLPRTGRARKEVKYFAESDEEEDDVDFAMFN
Sequence of DNA topoisomerase 2-alpha (P11388 whole entry): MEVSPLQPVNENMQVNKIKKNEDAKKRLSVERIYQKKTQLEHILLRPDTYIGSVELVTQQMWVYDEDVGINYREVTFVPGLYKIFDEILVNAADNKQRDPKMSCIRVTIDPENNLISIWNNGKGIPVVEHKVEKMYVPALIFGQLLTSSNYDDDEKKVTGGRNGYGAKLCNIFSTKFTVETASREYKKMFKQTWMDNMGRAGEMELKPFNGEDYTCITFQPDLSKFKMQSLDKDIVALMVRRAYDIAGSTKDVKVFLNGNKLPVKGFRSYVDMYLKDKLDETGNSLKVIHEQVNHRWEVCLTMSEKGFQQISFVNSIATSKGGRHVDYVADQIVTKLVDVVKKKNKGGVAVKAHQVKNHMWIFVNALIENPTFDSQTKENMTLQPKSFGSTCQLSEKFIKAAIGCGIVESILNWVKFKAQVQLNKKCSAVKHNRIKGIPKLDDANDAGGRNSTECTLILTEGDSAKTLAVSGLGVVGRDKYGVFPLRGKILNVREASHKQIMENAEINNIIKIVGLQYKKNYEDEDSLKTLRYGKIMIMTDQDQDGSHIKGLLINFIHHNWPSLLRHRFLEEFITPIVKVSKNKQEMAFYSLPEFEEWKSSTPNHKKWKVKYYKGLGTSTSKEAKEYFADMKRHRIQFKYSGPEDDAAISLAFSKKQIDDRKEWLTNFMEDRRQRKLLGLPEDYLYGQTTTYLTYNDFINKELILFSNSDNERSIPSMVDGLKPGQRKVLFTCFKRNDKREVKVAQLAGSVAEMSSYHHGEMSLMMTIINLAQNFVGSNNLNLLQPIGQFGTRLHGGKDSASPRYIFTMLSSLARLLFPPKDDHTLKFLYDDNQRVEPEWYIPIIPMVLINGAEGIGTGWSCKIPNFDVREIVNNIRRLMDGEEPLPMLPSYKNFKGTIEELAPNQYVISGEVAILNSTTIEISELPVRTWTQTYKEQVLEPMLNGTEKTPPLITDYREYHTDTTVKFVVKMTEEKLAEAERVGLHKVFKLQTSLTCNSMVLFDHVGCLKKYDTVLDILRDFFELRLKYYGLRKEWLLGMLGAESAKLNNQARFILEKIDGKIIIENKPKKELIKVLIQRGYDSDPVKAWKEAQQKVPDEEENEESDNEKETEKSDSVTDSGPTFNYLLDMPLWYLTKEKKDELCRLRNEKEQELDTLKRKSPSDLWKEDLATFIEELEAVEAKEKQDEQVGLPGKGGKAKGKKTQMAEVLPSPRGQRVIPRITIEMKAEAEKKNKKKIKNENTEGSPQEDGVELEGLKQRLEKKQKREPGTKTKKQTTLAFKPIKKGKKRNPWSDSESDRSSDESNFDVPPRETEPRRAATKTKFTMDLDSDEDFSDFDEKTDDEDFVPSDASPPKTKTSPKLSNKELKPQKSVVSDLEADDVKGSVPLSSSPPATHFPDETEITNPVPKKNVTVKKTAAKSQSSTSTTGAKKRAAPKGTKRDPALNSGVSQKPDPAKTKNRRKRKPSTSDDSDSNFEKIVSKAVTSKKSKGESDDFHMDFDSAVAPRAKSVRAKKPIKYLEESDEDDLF

For `COc1cccc2c1C(=O)c1c(O)c3c(c(O)c1C2=O)C[C@@](O)(C(C)=O)C[C@@H]3O[C@H]1C[C@H](N)[C@H](O)[C@H](C)O1` [DAUNORUBICIN], in data set [1], the Activity turned out to be 40%. Moreover, the IC50 in the data set with HL-60 [2] was found to be 0.015 µM.
In turn, `C[C@@H](CN1CC(=O)NC(=O)C1)N1CC(=O)NC(=O)C1` [DEXRAZOXANE] registered an EC50 in [3] of 101 µM. For the same compound, the results for the IC50 (in the data set with HL-60 [2]; in data set [4]; on DNA topoisomerase 2-beta) were 18 µM, 40 µM and 50 µM, respectively. The Activity in data set [5] was determined as 77%.
As for `CN(CCN(C)C1CC(=O)NC1=O)C1CC(=O)NC1=O` (stereo unspecified), the outcome in the data set on HL-60 [6] and in the data set on HL-60 [7] was Active.
As for `CC(C)(CN1CC(=O)NC(=O)C1)N1CC(=O)NC(=O)C1`, the result in data set [8] was inactive.
As for `O=C1CN(CC(O)CN2CC(=O)NC(=O)C2)CC(=O)N1`, in the data set with HL-60 [6], the outcome was Active.

One may read the IC50 as the concentration that inhibits the measured activity by half. The term EC50 denotes the concentration that produces a half-maximal response. A low value points to a more potent agent.
